# Measured values published in ChEMBL document CHEMBL3045677, “Sulfonamide-1,2,4-thiadiazole derivatives as antifungal and antibacterial agents: synthesis, biological evaluation, lipophilicity, and conformational studies” (2010).
# What was measured:
# Fulvia fulva = test: Antifungal activity against Passalora fulva TK5318 at 28 degC measured after 72 hr by microdilution method; type: functional; conditions: TK5318, 72 h
# Method in brief: (§1)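 Fungi were kept on malt agar at 4 °C. Spores were washed off with sterile 0.85% saline containing 0.1% Tween 80 and adjusted to about 1.0×10⁵ per well. Compounds were dissolved in DMSO (1 mg/ml stock) and serially diluted in malt broth with inoculum in 96-well plates, 72 h at 28 °C, for MIC. MFC came from subculture into fresh broth for a further 72 h at 28 °C.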
# Aspergillus versicolor = test: Antifungal activity against Aspergillus versicolor ATCC 11730 at 28 degC measured after 72 hr by microdilution method; type: functional; conditions: ATCC 11730, 72 h; method in brief: as §1
# Aspergillus flavus = test: Antifungal activity against Aspergillus flavus ATCC 9643 at 28 degC measured after 72 hr by microdilution method; type: functional; conditions: ATCC 9643, 72 h; method in brief: as §1
# Aspergillus niger = test: Antifungal activity against Aspergillus niger ATCC 6275 at 28 degC measured after 72 hr by microdilution method; type: functional; conditions: ATCC 6275, 72 h; method in brief: as §1
# Trichoderma viride = test: Antifungal activity against Hypocrea rufa IAM 5061 at 28 degC measured after 72 hr by microdilution method; type: functional; conditions: IAM 5061, 72 h; method in brief: as §1
# Aspergillus fumigatus = test: Antifungal activity against plant isolate Aspergillus fumigatus at 28 degC measured after 72 hr by microdilution method; type: functional; method in brief: as §1
# Penicillium ochrochloron = test: Antifungal activity against Penicillium ochrochloron ATCC 9112 at 28 degC measured after 72 hr by microdilution method; type: functional; conditions: ATCC 9112, 72 h; method in brief: as §1
# Talaromyces funiculosus = test: Antifungal activity against Talaromyces funiculosus ATCC 36839 at 28 degC measured after 72 hr by microdilution method; type: functional; conditions: ATCC 36839, 72 h; method in brief: as §1
# Listeria monocytogenes [1] = test: Antibacterial activity against Listeria monocytogenes NCTC 7973 at […] degC measured after 72 hr by microdilution method; type: functional; conditions: NCTC 7973, 72 h
# Method in brief: (§2)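 Bactericidal endpoint: after the 24 h broth microdilution (1.0×10⁴ CFU per well, LB broth, […] °C), wells were serially subcultured into plates of fresh broth and incubated a further 72 h. MBC was the lowest concentration with no visible growth, taken as 99.5% killing of the original inoculum.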
# Proteus mirabilis [2] = test: Antibacterial activity against Proteus mirabilis at […] degC measured after 72 hr by microdilution method; type: functional; method in brief: as §2
# Salmonella typhimurium [3] = test: Antibacterial activity against Salmonella enterica subsp. enterica serovar TyphimuriumATCC 13311 at […] degC measured after 72 hr by microdilution method; type: functional, Salmonella enterica subsp. enterica serovar Typhimurium; conditions: ATCC 13311, 72 h; method in brief: as §2
# Pseudomonas aeruginosa [4] = test: Antibacterial activity against Pseudomonas aeruginosa ATCC 27853 at […] degC measured after 72 hr by microdilution method; type: functional; conditions: ATCC 27853, 72 h; method in brief: as §2
# Escherichia coli [5] = test: Antibacterial activity against Escherichia coli ATCC 35210 at […] degC measured after 72 hr by microdilution method; type: functional; conditions: ATCC 35210, 72 h; method in brief: as §2
# Staphylococcus aureus [6] = test: Antibacterial activity against Staphylococcus aureus ATCC 6538 at […] degC measured after 72 hr by microdilution method; type: functional; conditions: ATCC 6538, 72 h; method in brief: as §2
# Micrococcus flavus [7] = test: Antibacterial activity against Micrococcus flavus ATCC 10240 at […] degC measured after 72 hr by microdilution method; type: functional; conditions: ATCC 10240, 72 h; method in brief: as §2
# Bacillus cereus [8] = test: Antibacterial activity against clinical isolate Bacillus cereus at […] degC measured after 72 hr by microdilution method; type: functional; method in brief: as §2
# Listeria monocytogenes [9] = test: Antibacterial activity against Listeria monocytogenes NCTC 7973 at […] degC measured after 24 hr by microdilution method; type: functional; conditions: NCTC 7973, 24 h
# Method in brief: (§3)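 Bacteria suspended in sterile saline at 1.0×10⁵ CFU/ml and added at 1.0×10⁴ CFU per well to LB broth with compound (1 mg/ml) in 96-well plates. Incubated 24 h at […] °C. MIC was the lowest concentration without visible growth under a binocular microscope. OD 655 nm was read against a blank and a positive control.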
# Salmonella typhimurium [10] = test: Antibacterial activity against Salmonella enterica subsp. enterica serovar Typhimurium ATCC 13311 at […] degC measured after 24 hr by microdilution method; type: functional; conditions: ATCC 13311, 24 h; method in brief: as §3
# Pseudomonas aeruginosa [11] = test: Antibacterial activity against Pseudomonas aeruginosa ATCC 27853 at […] degC measured after 24 hr by microdilution method; type: functional; conditions: ATCC 27853, 24 h; method in brief: as §3
# Proteus mirabilis [12] = test: Antibacterial activity against Proteus mirabilis at […] degC measured after 24 hr by microdilution method; type: functional; method in brief: as §3
# Escherichia coli [13] = test: Antibacterial activity against Escherichia coli ATCC 35210 at […] degC measured after 24 hr by microdilution method; type: functional; conditions: ATCC 35210, 24 h; method in brief: as §3
# Staphylococcus aureus [14] = test: Antibacterial activity against Staphylococcus aureus ATCC 6538 at […] degC measured after 24 hr by microdilution method; type: functional; conditions: ATCC 6538, 24 h; method in brief: as §3
# Bacillus cereus [15] = test: Antibacterial activity against clinical isolate Bacillus cereus at […] degC measured after 24 hr by microdilution method; type: functional; method in brief: as §3
# Micrococcus flavus [16] = test: Antibacterial activity against Micrococcus flavus ATCC 10240 at […] degC measured after 24 hr by microdilution method; type: functional; conditions: ATCC 10240, 24 h; method in brief: as §3
SMILES,MFC (Fulvia fulva),MIC (Fulvia fulva),MFC (Aspergillus versicolor),MIC (Aspergillus versicolor),MFC (Aspergillus flavus),MIC (Aspergillus flavus),MFC (Aspergillus niger),MIC (Aspergillus niger),MFC (Trichoderma viride),MIC (Trichoderma viride),MFC (Aspergillus fumigatus),MIC (Aspergillus fumigatus),MFC (Penicillium ochrochloron),MIC (Penicillium ochrochloron),MFC (Talaromyces funiculosus),MIC (Talaromyces funiculosus),MBC (Listeria monocytogenes [1]),MBC (Proteus mirabilis [2]),MBC (Salmonella typhimurium [3]),MBC (Pseudomonas aeruginosa [4]),other results
COc1cc(Cc2nnc(Nc3ccc(Cl)cc3)s2)c(S(=O)(=O)N(C)C)cc1OC,85.2 µM,21.3 µM,42.6 µM,10.7 µM,42.6 µM,10.7 µM,42.6 µM,10.7 µM,21.3 µM,10.7 µM,42.6 µM,10.7 µM,42.6 µM,21.3 µM,21.3 µM,10.7 µM,85.2 µM,42.6 µM,42.6 µM,85.2 µM,MBC (Escherichia coli [5]): 85.2 µM; MBC (Staphylococcus aureus [6]): 42.6 µM; MBC (Micrococcus flavus [7]): 42.6 µM; MBC (Bacillus cereus [8]): 21.3 µM; MIC (Listeria monocytogenes [9]): 85.2 µM; MIC (Salmonella typhimurium [10]): 21.3 µM; MIC (Pseudomonas aeruginosa [11]): 42.6 µM; MIC (Proteus mirabilis [12]): 21.3 µM; MIC (Escherichia coli [13]): 42.6 µM; MIC (Staphylococcus aureus [14]): 21.3 µM; MIC (Bacillus cereus [15]): 10.7 µM; MIC (Micrococcus flavus [16]): 21.3 µM
COc1cc(Cc2nnc(Nc3ccc(C(F)(F)F)cc3)s2)c(S(=O)(=O)N2CCN(C)CC2)cc1OC,17.9 µM,8.9 µM,35.8 µM,17.9 µM,35.8 µM,17.9 µM,35.8 µM,17.9 µM,17.9 µM,8.9 µM,17.9 µM,8.9 µM,35.8 µM,17.9 µM,17.9 µM,8.9 µM,35.8 µM,35.8 µM,35.8 µM,35.8 µM,MBC (Escherichia coli [5]): 17.9 µM; MBC (Staphylococcus aureus [6]): 35.8 µM; MBC (Micrococcus flavus [7]): 35.8 µM; MBC (Bacillus cereus [8]): 17.9 µM; MIC (Listeria monocytogenes [9]): 17.9 µM; MIC (Salmonella typhimurium [10]): 17.9 µM; MIC (Pseudomonas aeruginosa [11]): 17.9 µM; MIC (Proteus mirabilis [12]): 17.9 µM; MIC (Escherichia coli [13]): 17.9 µM; MIC (Staphylococcus aureus [14]): 17.9 µM; MIC (Bacillus cereus [15]): 17.9 µM; MIC (Micrococcus flavus [16]): 17.9 µM
COc1cc(Cc2nnc(Nc3ccccc3)s2)c(S(=O)(=O)N2CCCC2)cc1OC,21.7 µM,10.9 µM,43.4 µM,21.7 µM,43.4 µM,21.7 µM,43.4 µM,21.7 µM,21.7 µM,10.9 µM,43.4 µM,21.7 µM,43.4 µM,21.7 µM,43.4 µM,21.7 µM,43.4 µM,43.4 µM,21.7 µM,43.4 µM,MBC (Escherichia coli [5]): 43.4 µM; MBC (Staphylococcus aureus [6]): 43.4 µM; MBC (Micrococcus flavus [7]): 21.7 µM; MBC (Bacillus cereus [8]): 21.7 µM; MIC (Listeria monocytogenes [9]): 21.7 µM; MIC (Salmonella typhimurium [10]): 10.9 µM; MIC (Pseudomonas aeruginosa [11]): 21.7 µM; MIC (Proteus mirabilis [12]): 21.7 µM; MIC (Escherichia coli [13]): 21.7 µM; MIC (Staphylococcus aureus [14]): 21.7 µM; MIC (Bacillus cereus [15]): 10.9 µM; MIC (Micrococcus flavus [16]): 10.9 µM
